Each structure is given as a SMILES string. The source made the active and inactive calls.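 The calls were made as follows, unless noted: active = viability at or under a set limit in both replicates, limit being median viability minus 3 SD (cut at about 48% in these data, passing the limit was not always enough); inconclusive = at or under the limit in just one replicate; inactive = at or above the limit in both replicates.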

Assay [1] can be described thus: Her2 expression decrease, cell viability multiplex – SKBR3 breast tumor cells, AlphaScreen, ATP viability, primary screen (AID 461;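 active = Her2 level under about 52% in both replicate screens, with viability over 70% of control, limit read from the data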;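 as to Her2 level: lower value means less Her2 protein in the cells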;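 as to viability: percent of carrier control wells set as 100% viability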). To be noted: SKBR3 Her2 protein level, 18-24 h, measured here: SKBR3 viability, ATP luminescence, at 10 µM.
Assay [2] concerns the target Receptor tyrosine-protein kinase erbB-2 (Homo sapiens) (UniProt P04626). Described as above. To be noted: 18-24 h, at 10 µM, stronger effect = lower value.
Assay [3] can be described thus: reduced viability of SK-BR-3 breast cancer cells – cell-based, 24 h, human, pilot screen (AID 572;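 active = viability at or below 10% of carrier control in both of two separate runs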;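 also: compound exposure lasted between 18 and 24 h rather than exactly 24 h; 100% = carrier-treated control wells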). Conditions: SK-BR-3 viability, CellTiter-Glo luminescence, at 10 µM, stronger effect = lower value.
Assay [4] is described as follows: HUVEC growth inhibition – cell-based, human, primary screen (AID 575;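 active = viability at or below 30% in both replicate assays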;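 also: 100% = median of untreated cell wells with 0.1% DMSO on each plate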). To be noted: HUVEC proliferation, CellTiter-Glo luminescence, 72 h; at 10 µM; stronger effect = lower value. The gist of the method:
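Assay system: primary human umbilical vein endothelial cells / Buffer or medium: endothelial basal medium with 2% FBS plus growth supplements / Compound dosing: one dose, 10 µM final, 0.1% DMSO / Timing: 72 h treatment at 37 °C / Signal: CTG luminescence / Benchmarks: 32 DMSO-only cell-control wells (high), 32 MePR drug-control wells (low) per plate / Plate: collagen-coated 384-well format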

The nature of assay [5]: H69AR cell proliferation blockers – human, duplicate replicates, primary screen (AID 580).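 Also: 100% = mean luminescence of untreated wells and 0% = no signal.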 To be noted: H69AR lung tumor cells viability, ATP luminescence, 72 h; at 10 µM; stronger effect = lower value.
Assay [6] is described as follows: MRP1 drug-resistance reversers in H69AR cells – cell-based, doxorubicin co-treatment, pilot screen (AID 601;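 active = viability loss from added drug above about 55%, and viability with drug at most 40%, in both replicates, limit read from the data, passing the limit was not always enough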). Conditions: CellTiter-Glo, 72 h, at 10 µM; for differential viability (reversal): stronger effect = higher value.
Assay [7] can be described thus: yeast transport mutant growth inhibition pilot in 384-well plates, post-Golgi transport modulator project (AID 636; in the data active = inhibition above about 31%). Conditions: absorbance 615 nm, about 18 h, stronger effect = higher value.
The nature of assay [8]: growth suppression of yeast trafficking mutant, preliminary HTS, modulators of trafficking downstream of Golgi apparatus project, 1536-format plate, OD 615 nm (AID 637; in the data active = inhibition above about 30%). Conditions: yeast transport mutant growth, absorbance 615 nm, 18 h; stronger effect = higher value.
Setting [9] is: H69AR cells + 2 uM doxorubicin, measured here: viability with 2 uM doxorubicin, stronger effect = lower value.
Setting [10] is: H69AR cells, compound alone cytotoxicity.

Chain of Receptor tyrosine-protein kinase erbB-2 (Homo sapiens) (P04626 whole entry, looked up): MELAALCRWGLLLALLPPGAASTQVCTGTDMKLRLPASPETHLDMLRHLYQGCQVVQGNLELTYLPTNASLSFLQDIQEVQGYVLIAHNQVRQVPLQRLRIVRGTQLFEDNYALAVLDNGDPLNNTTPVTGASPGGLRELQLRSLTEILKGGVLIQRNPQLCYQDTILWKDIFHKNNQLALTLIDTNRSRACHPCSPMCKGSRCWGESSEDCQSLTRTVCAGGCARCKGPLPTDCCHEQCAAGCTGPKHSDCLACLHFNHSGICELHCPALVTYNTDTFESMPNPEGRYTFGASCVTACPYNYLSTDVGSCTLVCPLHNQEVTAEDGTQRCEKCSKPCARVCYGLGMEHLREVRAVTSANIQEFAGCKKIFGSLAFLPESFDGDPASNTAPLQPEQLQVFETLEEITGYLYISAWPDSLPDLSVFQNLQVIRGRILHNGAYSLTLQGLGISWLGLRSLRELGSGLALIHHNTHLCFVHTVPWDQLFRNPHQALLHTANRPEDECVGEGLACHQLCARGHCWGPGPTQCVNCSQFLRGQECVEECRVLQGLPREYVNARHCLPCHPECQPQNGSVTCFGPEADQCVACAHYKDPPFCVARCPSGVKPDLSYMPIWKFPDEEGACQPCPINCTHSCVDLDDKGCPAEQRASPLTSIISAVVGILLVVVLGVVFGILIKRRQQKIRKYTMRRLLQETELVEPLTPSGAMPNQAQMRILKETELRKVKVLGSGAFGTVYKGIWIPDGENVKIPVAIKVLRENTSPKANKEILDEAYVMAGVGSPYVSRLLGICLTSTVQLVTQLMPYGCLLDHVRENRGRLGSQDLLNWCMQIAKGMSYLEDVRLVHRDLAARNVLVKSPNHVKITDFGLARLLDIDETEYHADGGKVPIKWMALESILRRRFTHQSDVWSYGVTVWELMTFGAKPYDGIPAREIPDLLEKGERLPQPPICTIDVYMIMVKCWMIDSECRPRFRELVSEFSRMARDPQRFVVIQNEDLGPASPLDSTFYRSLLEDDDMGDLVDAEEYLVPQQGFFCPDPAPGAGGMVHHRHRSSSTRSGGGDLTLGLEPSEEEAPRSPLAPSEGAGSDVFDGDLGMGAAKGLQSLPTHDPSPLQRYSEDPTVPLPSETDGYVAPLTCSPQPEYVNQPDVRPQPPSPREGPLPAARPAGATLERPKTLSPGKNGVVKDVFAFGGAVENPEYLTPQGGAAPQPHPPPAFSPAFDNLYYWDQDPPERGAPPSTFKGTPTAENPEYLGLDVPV

As for `O=C(Cn1c(C(=O)NCC2CCCO2)cc2sccc21)c1ccccc1` (stereo not given), the viability in assay [1] was 94.5%; in assay [3] it was 94.5% (inactive); in assay [4] it was 101% (inactive); in assay [5] it was 90.3% (inactive); in assay [6] (setting [9]), 83.2%; in assay [6] (setting [10]), 90.3%. For the same compound, the Her2 level in assay [2] is 100% (inactive). Besides, the differential viability (reversal) in assay [6] (H69AR cells + 2 uM doxorubicin) was 7.12% (inactive). The inhibition in assay [7] is -1.56% (inactive); in assay [8], -5.56% (inactive).

`O=C(CN1C(=O)COCC1=O)N1CCOCC1`: the viability is 91% in assay [1]; 91% (inactive) in assay [3]; 104% (inactive) in assay [4]; 96.9% (inactive) in assay [5]; 97.5% in assay [6] (setting [9]); 96.9% in assay [6] (setting [10]). Besides, the Her2 level in assay [2] is 86.5% (inactive). Also, in assay [6] (H69AR cells + 2 uM doxorubicin), the differential viability (reversal) is -0.64% (inactive). Besides, the values for the inhibition in assay [7] and in assay [8] were 0.26% (inactive) and 0% (inactive), respectively.

On to `COc1ccc(N2CCN(C(=O)CSc3ccccc3N)CC2)cc1`, for which the viability in assay [1] was 85.5%; in assay [3], 85.5% (inactive); in assay [4], 88.2% (inactive); in assay [5], 94.9% (inactive); in assay [6] (setting [9]), 97.5%; in assay [6] (setting [10]), 94.9%. In addition, in assay [2], the Her2 level is 88% (inactive). In addition, the differential viability (reversal) in assay [6] (H69AR cells + 2 uM doxorubicin) was -2.63% (inactive). For the same compound, the inhibition in assay [7] is 0% (inactive); in assay [8], -0.55% (inactive).

Take `Cc1cc(C)cc(-n2ccnc2SCC(=O)Nc2ccc3c(c2)OCCO3)c1`: the viability in assay [1] was 119%; in assay [3], 119% (inactive); in assay [4], 90.7% (inactive); in assay [5], 99.3% (inactive); in assay [6] (setting [9]), 91.2%; in assay [6] (setting [10]) it was 99.3%. Further, the Her2 level in assay [2] was 93.5% (inactive). Also, the differential viability (reversal) in assay [6] (H69AR cells + 2 uM doxorubicin) was 8.09% (inactive). Further, the inhibition in assay [7] was -6.05% (inactive); in assay [8], -0.91% (inactive).

Regarding `Cc1occc1C(=O)Nc1cccnc1`, the viability is 101% in assay [1]; 101% (inactive) in assay [3]; 100% (inactive) in assay [4]; 97.7% (inactive) in assay [5]; 94.1% in assay [6] (setting [9]); 97.7% in assay [6] (setting [10]). The Her2 level in assay [2] was 92% (inactive). Moreover, the differential viability (reversal) in assay [6] (H69AR cells + 2 uM doxorubicin) was 3.58% (inactive). Further, the inhibition in assay [7] is -7.73% (inactive); in assay [8] it was 2.9% (inactive).

As to `CC(C)(C)OC(=O)N1CCOCCOCCN(C(=O)OC(C)(C)C)CCOCCOCC1`, the viability was 97.5% in assay [1]; 97.5% (inactive) in assay [3]; 83% (inactive) in assay [4]; 93.4% (inactive) in assay [5]; 96.4% in assay [6] (setting [9]); 93.4% in assay [6] (setting [10]). For the same compound, in assay [2], the Her2 level is 112% (inactive). Further, the differential viability (reversal) in assay [6] (H69AR cells + 2 uM doxorubicin) is -2.94% (inactive). Moreover, the inhibition in assay [7] is -3.16% (inactive); in assay [8] it was 5.74% (inactive).

Take `CC1(C)Cc2c(sc3c2c(=N)n(Cc2ccco2)c(=O)n3Cc2ccccc2)CO1`: the viability in assay [1] was 98.5%; in assay [3] it was 98.5% (inactive); in assay [4], 90.1% (inactive); in assay [5], 71.9% (inactive); in assay [6] (setting [9]), 43%; in assay [6] (setting [10]), 71.9%. For the same compound, the Her2 level in assay [2] was 88.5% (inactive). For the same compound, the differential viability (reversal) in assay [6] (H69AR cells + 2 uM doxorubicin) was 28.9% (inactive). Moreover, the inhibition in assay [7] was -1.82% (inactive); in assay [8], -1.27% (inactive).

Take `COc1cccc(OCCSc2nnc3sc4ccccc4n23)c1`: the viability in assay [1] was 86%; in assay [3], 86% (inactive); in assay [4], 106% (inactive); in assay [5], 85.3% (inactive); in assay [6] (setting [9]), 91.8%; in assay [6] (setting [10]) it was 85.3%. Moreover, the Her2 level in assay [2] is 98% (inactive). For the same compound, in assay [6] (H69AR cells + 2 uM doxorubicin), the differential viability (reversal) is -6.48% (inactive). Besides, the inhibition in assay [7] was 2.73% (inactive); in assay [8], 0.66% (inactive).

`CCCCCCNS(=O)(=O)c1ccc(Cl)s1`: the viability was 85% in assay [1]; 85% (inactive) in assay [3]; 81.9% (inactive) in assay [4]; 89.1% (inactive) in assay [5]; 87.8% in assay [6] (setting [9]); 89.1% in assay [6] (setting [10]). In assay [2], the Her2 level is 86.5% (inactive). In addition, the differential viability (reversal) in assay [6] (H69AR cells + 2 uM doxorubicin) is 1.29% (inactive). The inhibition was -4.4% (inactive) in assay [7] and 22.9% (inactive) in assay [8].

For the compound `Nc1c(N2CCCCC2)c(=O)[nH]c(=O)n1-c1ccccc1`, the viability in assay [1] is 105%; in assay [3], 105% (inactive); in assay [4], 102% (inactive); in assay [5] it was 109% (inactive); in assay [6] (setting [9]), 95.3%; in assay [6] (setting [10]), 109%. Besides, the Her2 level in assay [2] is 139% (inactive). Moreover, the differential viability (reversal) in assay [6] (H69AR cells + 2 uM doxorubicin) is 13.9% (inactive). Moreover, the inhibition is -2.86% (inactive) in assay [7] and -4.33% (inactive) in assay [8].

Take `CCCCN(CC)S(=O)(=O)N1CCC(C(=O)NCc2ccc(F)cc2)CC1`: the viability was 97% in assay [1]; 97% (inactive) in assay [3]; 109% (inactive) in assay [4]; 101% (inactive) in assay [5]; 101% in assay [6] (setting [9]); 101% in assay [6] (setting [10]). The Her2 level in assay [2] was 113% (inactive). Moreover, in assay [6] (H69AR cells + 2 uM doxorubicin), the differential viability (reversal) was 0.67% (inactive). The inhibition in assay [7] was -4.34% (inactive); in assay [8], 2.62% (inactive).

As for `CC(C)(C)n1nnnc1C(c1cccc(C#N)c1)N1CCC(Cc2ccccc2)CC1` (stereo not given), the viability in assay [1] was 87.5%; in assay [3] it was 87.5% (inactive); in assay [4], 114% (inactive); in assay [5], 86.1% (inactive); in assay [6] (setting [9]), 86.6%; in assay [6] (setting [10]), 86.1%. The Her2 level in assay [2] was 86% (inactive). The differential viability (reversal) in assay [6] (H69AR cells + 2 uM doxorubicin) is -0.44% (inactive). In addition, the inhibition in assay [7] was -0.79% (inactive); in assay [8], 1.77% (inactive).

Take `Cn1c(=O)c2c(nc(NCC3CCCO3)n2C)n(C)c1=O` (stereo not given): the viability was 102% in assay [1]; 102% (inactive) in assay [3]; 105% (inactive) in assay [4]; 103% (inactive) in assay [5]; 95.5% in assay [6] (setting [9]); 103% in assay [6] (setting [10]). In assay [2], the Her2 level was 104% (inactive). In assay [6] (H69AR cells + 2 uM doxorubicin), the differential viability (reversal) is 7.24% (inactive). Also, the values for the inhibition in assay [7] and in assay [8] were -1.33% (inactive) and -3.11% (inactive), respectively.

As for `Cc1nc(N2CCN(c3ncccn3)CC2)c2oc3ccccc3c2n1`, the viability in assay [1] is 85%; in assay [3] it was 85% (inactive); in assay [4], 83.9% (inactive); in assay [5], 99.4% (inactive); in assay [6] (setting [9]), 111%; in assay [6] (setting [10]) it was 99.4%. Moreover, the Her2 level in assay [2] is 106% (inactive). Moreover, the differential viability (reversal) in assay [6] (H69AR cells + 2 uM doxorubicin) is -11.8% (inactive). The inhibition in assay [7] was -5.47% (inactive); in assay [8] it was -2.06% (inactive).

As to `Cc1onc(-c2ccccc2)c1C(=O)N1CCN(C(=O)c2ccco2)CC1`, the viability in assay [1] was 98%; in assay [3] it was 98% (inactive); in assay [4], 101% (inactive); in assay [5], 88.4% (inactive); in assay [6] (setting [9]), 90.5%; in assay [6] (setting [10]), 88.4%. Besides, the Her2 level in assay [2] was 98.5% (inactive). Moreover, the differential viability (reversal) in assay [6] (H69AR cells + 2 uM doxorubicin) was -2.1% (inactive). The inhibition in assay [7] was -6.67% (inactive); in assay [8] it was 5.32% (inactive).

Turning to `CCCCC(=NCCO)C1=C(O)C(C(=O)OC)C(C)(C)CC1=O` (stereo not given), the viability is 90.5% in assay [1]; 90.5% (inactive) in assay [3]; 99.7% (inactive) in assay [4]; 89.5% (inactive) in assay [5]; 90.5% in assay [6] (setting [9]); 89.5% in assay [6] (setting [10]). Also, the Her2 level in assay [2] was 93% (inactive). Besides, the differential viability (reversal) in assay [6] (H69AR cells + 2 uM doxorubicin) was -0.975% (inactive). Besides, the inhibition in assay [7] was -3.68% (inactive); in assay [8], -3.81% (inactive).

(Values after PubChem BioAssay.)
